Assay outcomes: PubChem, Johns Hopkins Ion Channel Center
Compounds with a hit are over-represented: about 3.1% of the library has one in this group of screens.
KCNK3 block: human KCNK3 channel inhibitors, primary screen, CHO cells, FluxOR thallium flux, B-score; Potassium channel subfamily K member 3 (Homo sapiens), O14649; FluxOR fluorescence; stronger effect = lower value; B-score at 10 µM; hit rate 0.84% among 340,000; AID 602410, 2012;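 active = B-score under library mean minus 4 SD, starting fluorescence ratio at most library mean plus 5 SD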;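 also: more negative B-score means stronger inhibition of thallium flux through KCNK3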
hERG rescue: hERG rescue from dofetilide block, primary screen, cell-based, CHO-hERG, FluxOR thallium flux, dofetilide IC70. hit rate 0.51% among 310,000. dofetilide IC70 present. activation (rescue from dofetilide block), less the hit threshold, % at 10 µM. AID 1511, 2009. Voltage-gated inwardly rectifying potassium channel KCNH2 (Homo sapiens), Q12809;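 active = activation above the mean of controls blocked by dofetilide plus 5 SD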;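 also: thallium influx through hERG after potassium depolarization seen as dye fluorescence rise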
KCNQ1 block: inhibitors of human KCNQ1 channel, primary screen, cell-based, thallium flux, high-throughput; AID 2642, 2010; hit rate 1.3% among 310,000; CHO-K1 KCNQ1, FluxOR thallium flux fluorescence; stronger effect = higher value; B-score at 10 µM;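 active = compounds whose thallium flux B-score, printed positive for inhibition, exceeds three library SD while starting fluorescence stays within three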;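 also: channel opened by potassium depolarization with thallium stimulus after 20 min compound exposure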
KCNK9 inh: KCNK9 potassium channel inhibitors, primary screen, HEK293 cells, thallium flux | Potassium channel subfamily K member 9 (Homo sapiens), Q9NPC2 | FluxOR thallium flux fluorescence; stronger effect = lower value | B-score at 10 µM | hit rate 1.2% among 310,000;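 active = ratio B-score over 3 SD below the library mean, with starting fluorescence within 5 SD of its mean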;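 also: negative B-score means less thallium flux so channel inhibition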
KCNQ1 pot: potentiators or activators of KCNQ1 channel, primary screen, cell-based, thallium flux, high-throughput; Potassium voltage-gated channel subfamily KQT member 1 (Homo sapiens), P51787; CHO-K1 KCNQ1, thallium flux FluxOR fluorescence; stronger effect = higher value; B-score at 10 µM; hit rate 0.35% among 310,000;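 active = fluorescence ratio B-score, a plate-corrected score, at least three library SD, with initial intensity B-score within 5 SD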
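Schedule – 37 °C overnight plating, 90-min dark dye load, 20-min compound pretreatment · System – stable KCNQ1 CHO-K1 line · Probe or stimulus – thallium- and potassium-containing depolarizing buffer · Measured by – kinetic FluxOR fluorescence, 10 s baseline plus 110 s post-stimulus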
KCNK9 block conf: KCNK9 potassium channel inhibitors, confirmation, HEK293 cells, thallium flux, duplicate; inhibition, % at 10 µM; shares compounds with KCNK9 inh; FluxOR thallium flux fluorescence; hit rate 43% among 4,900;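 active = thallium signal inhibited by more than 5 SD of the compound-free buffer control wells, on both duplicate plates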;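 also: 0% = assay buffer control wells without compound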
Kir2-1 spec: mouse Kir2.1 channel inhibition, confirmation, selectivity assay for KCNK9 modulator project, cell-based, HEK293, thallium flux. hit rate 4% among 4,900. AID 492993, 2010. Kir2.1 cells, FluxOR thallium flux fluorescence. shares compounds with KCNK9 inh. inhibition, % at 10 µM;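 active = thallium signal drop more than 5 SD beyond the mean of the no-compound control wells, seen in both duplicate plates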;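 also: signal is fluorescence rise after thallium addition divided by baseline fluorescence; plate controls were assay buffer only for no effect and full block by chlorpromazine control for full effect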
Target sequence (P35561 whole entry, looked up): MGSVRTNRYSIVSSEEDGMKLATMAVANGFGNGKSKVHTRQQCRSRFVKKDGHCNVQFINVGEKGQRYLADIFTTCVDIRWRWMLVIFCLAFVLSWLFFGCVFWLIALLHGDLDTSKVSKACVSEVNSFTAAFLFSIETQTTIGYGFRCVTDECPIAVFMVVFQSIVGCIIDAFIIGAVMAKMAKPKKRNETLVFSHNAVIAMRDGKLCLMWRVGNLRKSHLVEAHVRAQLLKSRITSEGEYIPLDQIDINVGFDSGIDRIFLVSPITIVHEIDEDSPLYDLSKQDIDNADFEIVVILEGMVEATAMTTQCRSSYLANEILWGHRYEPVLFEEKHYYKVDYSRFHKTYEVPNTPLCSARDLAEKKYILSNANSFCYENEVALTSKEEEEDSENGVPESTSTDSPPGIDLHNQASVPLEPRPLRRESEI
KCNK9 uninduced: thallium flux in non-induced HEK293 cells, confirmation, counter-screen for KCNK9 inhibitor project, cell-based, second counter screen, non-induced KCNK9-HEK293; shares compounds with KCNK9 inh; FluxOR thallium flux; inhibition, % at 10 µM; hit rate 40% among 4,900; AID 492997, 2010;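 active = thallium signal drop beyond 5 SD of the untreated control mean, on both duplicate plates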;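 also: plate controls were buffer only IC0 wells for no effect and SID17386958 at its maximal inhibitory level for full effect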
* hit, by the source's call; i = inactive; nt = no result given.

SMILES	KCNK3 block	hERG rescue	KCNQ1 block	KCNK9 inh	KCNQ1 pot	KCNK9 block conf	Kir2-1 spec	KCNK9 uninduced
Fc1ccc(N2CCN(Cc3cnc(Cl)s3)CC2)cc1	i	-4.4	i	i	i	nt	nt	nt
CCOc1cc(/C=N/NC(=O)c2cc(-c3cccc(OC)c3)nc3ccccc23)ccc1O	i	-11.7	i	i	i	nt	nt	nt
COc1cc(-c2nc(C(=O)NCC3CCCO3)cc3c2[nH]c2ccccc23)cc(OC)c1OC (stereo not drawn)	i	-29.9	i	i	i	nt	nt	nt
Cn1nc(C(F)(F)F)c(/C=N/OC(=O)c2ccccc2Cl)c1SCc1ccccc1Cl	i	-13.9	i	-10.2*	i	44.5%*	i	36.0%*
CCNc1nc(NCC)n2c(SCC(=O)Nc3ccc(F)cc3)nnc2n1	i	-5.6	i	i	i	nt	nt	nt
CC(C)(O)c1ccccc1CC[C@@H](SCC1(CC(=O)O)CC1)c1cccc(/C=C/c2ccc3ccc(Cl)cc3n2)c1	i	-9.7	i	i	i	nt	nt	nt
CC(=O)N1c2c(ccc3ccccc23)C(C)CC12CCCCC2 (stereo not drawn)	i	-6.1	i	-14.2*	i	49.0%*	i	47.0%*
CCOc1ccccc1C1c2[nH]c3ccccc3c2C[C@H]2C(=O)N(C3CCN(Cc4ccccc4)CC3)CC(=O)N12 (stereo partly drawn)	i	-13.5	i	i	i	i	i	i
O=C(NC(=S)Nc1ccccc1N1CCOCC1)c1ccccc1F	i	-12.9	i	i	i	nt	nt	nt
O=C(c1ccco1)N1CCCC(Nc2ccc3c(c2)OCCO3)C1 (stereo not drawn)	i	0.5	i	i	i	nt	nt	nt
Cc1cccc(-c2noc(CN(C(=O)c3ccc4c(c3)OCO4)C(C)C)n2)c1	i	-6.4	i	i	i	nt	nt	nt
COC(=O)c1cn(C(=O)c2ccc(C)cc2C)c2ccccc12	i	-12.2	i	i	i	i	i	31.5%*
CCOc1ccc(CCNC(=O)CSc2nc3ncc(Cl)cc3[nH]2)cc1OCC	i	-4.4	i	i	i	nt	nt	nt
Cc1cccc(NC(=O)C23CCC(C)(C2Br)C3(C)C)c1 (stereo not drawn)	i	-8.7	i	i	i	i	i	i
CCCC[C@@H]1C[C@H]1[C@@H](NC(=O)c1cccs1)c1ccc(Cl)cc1	nt	-22.8	10*	-10.6*	i	52.0%*	i	50.5%*
CN(CCCCCCCCCCN(C)C(=O)Oc1cccc([N+](C)(C)C)c1)C(=O)Oc1cccc([N+](C)(C)C)c1	i	nt	nt	nt	nt	nt	nt	nt
COCCCN1C(=O)c2ccc(C(=O)OCC(=O)N(CCC#N)c3cc(C)cc(C)c3)cc2C1=O	i	-12.8	i	i	i	nt	nt	nt
COc1ccc2c(c1)C(=O)C1NC(=O)NC(=O)C1(Br)N2 (stereo not drawn)	i	nt	nt	nt	nt	nt	nt	nt
CC(NS(=O)(=O)c1ccc2ccccc2c1)c1ccccn1 (stereo not drawn)	i	nt	nt	nt	nt	nt	nt	nt
CC(C)CCNC(=O)c1c(CSc2ccccc2)noc1C(=O)NCc1ccccc1	i	-9.3	i	i	i	i	i	i
CNC(=O)c1ccc(OCc2ccccc2)c(OC)c1	i	nt	nt	nt	nt	nt	nt	nt
Cc1nc(NC(=O)c2ccco2)sc1-c1csc(Nc2ccc(Cl)cc2Cl)n1	i	-6.8	i	i	i	nt	nt	nt
